The values that follow come from ChEMBL document CHEMBL1125001, “Selective inhibition of urokinase by substituted phenylguanidines: quantitative structure-activity relationship analyses” (J Med Chem, 1990).

Assay [1] deals with Plasma kallikrein (Homo sapiens) (UniProt P03952). Kind of assay: Inhibition against human plasma Kallikrein at 2 mM. It is filed as cell-free. Summed up: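 Human plasma kallikrein in 50 mM Tris/HCl, 100 mM NaCl, pH 8.44, with H-D-Pro-Phe-Arg-p-nitroanilide (S-2302) as chromogenic substrate. Percent inhibition was taken at 2.0 mM inhibitor against 0.1 mM S-2302 (Km = 0.604 mM).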
Plasma kallikrein (Homo sapiens), sequence (P03952 20-390 limits assumed): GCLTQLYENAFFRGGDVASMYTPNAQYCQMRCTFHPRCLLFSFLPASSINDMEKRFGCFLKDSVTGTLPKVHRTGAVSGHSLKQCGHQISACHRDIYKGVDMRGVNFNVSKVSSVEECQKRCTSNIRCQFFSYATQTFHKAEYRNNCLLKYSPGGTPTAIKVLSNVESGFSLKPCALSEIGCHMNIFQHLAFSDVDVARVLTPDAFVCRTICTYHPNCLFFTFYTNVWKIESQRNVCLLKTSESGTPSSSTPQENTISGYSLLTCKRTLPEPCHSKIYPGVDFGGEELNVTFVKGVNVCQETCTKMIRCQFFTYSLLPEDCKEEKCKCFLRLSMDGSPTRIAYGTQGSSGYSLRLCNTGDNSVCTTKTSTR
Plasma kallikrein (Homo sapiens), sequence (P03952 391-638 limits assumed): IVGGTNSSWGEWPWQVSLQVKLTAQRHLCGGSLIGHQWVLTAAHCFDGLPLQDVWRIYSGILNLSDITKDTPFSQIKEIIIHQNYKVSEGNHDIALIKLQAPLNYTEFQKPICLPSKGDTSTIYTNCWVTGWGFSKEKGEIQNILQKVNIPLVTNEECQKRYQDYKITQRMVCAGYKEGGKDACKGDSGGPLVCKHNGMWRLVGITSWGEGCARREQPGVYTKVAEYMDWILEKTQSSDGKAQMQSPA

In assay [2] the target is T1, Tissue-type plasminogen activator (Homo sapiens, UniProt P00750). Kind of assay: Inhibition against Tissue plasminogen activator at 1 mM. The method, boiled down:
(§1)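 Tissue-type plasminogen activator assayed by chromogenic amidolysis of H-D-Ile-Pro-Arg-p-nitroanilide (S-2288) in 0.2 M Tris/AcOH, pH 8.00. Percent inhibition was measured at 1.0 mM inhibitor against 0.3 mM S-2288 (Km = 0.673 mM). Separate Ki work used 0.1–0.9 mM S-2288.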
Target sequence in this assay (P00750 36-562 limits assumed): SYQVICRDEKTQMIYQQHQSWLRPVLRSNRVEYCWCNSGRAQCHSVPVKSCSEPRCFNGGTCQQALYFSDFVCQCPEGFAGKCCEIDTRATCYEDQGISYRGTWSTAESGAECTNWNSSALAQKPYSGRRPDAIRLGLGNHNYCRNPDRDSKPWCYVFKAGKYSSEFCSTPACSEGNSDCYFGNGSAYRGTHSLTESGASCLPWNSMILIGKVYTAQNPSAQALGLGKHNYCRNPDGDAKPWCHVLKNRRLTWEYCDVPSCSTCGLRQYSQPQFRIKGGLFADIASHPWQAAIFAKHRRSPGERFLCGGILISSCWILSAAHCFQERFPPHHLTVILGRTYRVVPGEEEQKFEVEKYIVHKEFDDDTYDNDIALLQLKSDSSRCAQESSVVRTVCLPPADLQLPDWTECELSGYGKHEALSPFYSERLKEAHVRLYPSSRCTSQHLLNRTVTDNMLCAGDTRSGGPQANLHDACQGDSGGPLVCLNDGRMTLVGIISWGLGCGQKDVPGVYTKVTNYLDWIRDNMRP

Assay [3] deals with T2, Urokinase-type plasminogen activator (Homo sapiens, UniProt P00749). Kind of assay: log1/Ki value was calculated against Urokinase-type plasminogen activator. The settings on record: read-out: Log 1/Ki (converted).
Assay [4] has as its target T3, Serine protease 1 (Bos taurus, UniProt P00760).
T3 sequence (P00760 whole entry): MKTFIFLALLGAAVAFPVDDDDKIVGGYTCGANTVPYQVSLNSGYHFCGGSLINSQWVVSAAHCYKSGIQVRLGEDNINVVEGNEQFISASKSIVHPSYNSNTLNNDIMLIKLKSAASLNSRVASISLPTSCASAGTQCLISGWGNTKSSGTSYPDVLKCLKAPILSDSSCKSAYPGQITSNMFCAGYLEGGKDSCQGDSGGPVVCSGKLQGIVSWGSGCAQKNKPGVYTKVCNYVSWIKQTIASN
Kind of assay: Inhibition against Trypsin.

The target of assay [5] is T3, Serine protease 1. The assay is described as follows: log1/Ki value was calculated against Trypsin. The settings on record: read-out: Log 1/Ki (converted).
Assay [6] concerns the target Prothrombin (Homo sapiens) (UniProt P00734). Kind of assay: Inhibition against human plasma thrombin at 1.0 mM. It is filed as cell-free. Summed up: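 Highly purified human plasma thrombin in 0.2 M Tris/AcOH, pH 8.00, with H-D-Ile-Pro-Arg-p-nitroanilide (S-2288) as chromogenic substrate. Inhibition was measured at 1.0 mM inhibitor against 7.0 µM S-2288 (Km = 7.10 µM).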

Assay [7] deals with T2, Urokinase-type plasminogen activator. Kind of assay: Inhibition against Urokinase-type plasminogen activator.
The next assay concerns the target Plasminogen (Homo sapiens, UniProt P00747). The assay is described as follows: Inhibition against human plasmin was determined at 0.5 mM. The method, boiled down: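 Human plasmin chromogenic amidolysis assay with substrate S-2251. Inhibition was measured at 0.5 mM inhibitor against 0.3 mM S-2251 (Km = 0.664 mM).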
The target of assay [8] is T1, Tissue-type plasminogen activator. Kind of assay: The compound was tested for its inhibition against Tissue plasminogen activator at 1 mM when assayed against 0.3 mM S-2288 (Km = 0.673 mM). Summed up: as §1
Target sequence in this assay (P00750 whole entry): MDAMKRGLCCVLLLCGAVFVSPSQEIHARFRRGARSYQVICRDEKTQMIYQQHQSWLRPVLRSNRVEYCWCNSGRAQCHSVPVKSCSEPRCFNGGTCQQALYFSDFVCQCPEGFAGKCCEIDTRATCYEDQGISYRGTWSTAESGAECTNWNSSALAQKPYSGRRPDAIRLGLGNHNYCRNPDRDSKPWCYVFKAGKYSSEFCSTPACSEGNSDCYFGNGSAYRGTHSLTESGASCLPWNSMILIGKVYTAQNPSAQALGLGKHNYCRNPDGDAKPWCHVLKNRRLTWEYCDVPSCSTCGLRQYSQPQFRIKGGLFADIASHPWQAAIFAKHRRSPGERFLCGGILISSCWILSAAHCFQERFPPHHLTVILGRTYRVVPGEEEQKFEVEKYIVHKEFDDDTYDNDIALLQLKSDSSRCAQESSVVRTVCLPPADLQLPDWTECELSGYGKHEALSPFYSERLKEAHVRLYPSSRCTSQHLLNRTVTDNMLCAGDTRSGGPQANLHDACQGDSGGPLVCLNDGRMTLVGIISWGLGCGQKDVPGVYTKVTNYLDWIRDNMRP

The term inhibition denotes the change of the read-out against control, counted positive when it falls. Read a high inhibition as strong suppression.

Plasminogen, sequence (P00747 97-580 limits assumed): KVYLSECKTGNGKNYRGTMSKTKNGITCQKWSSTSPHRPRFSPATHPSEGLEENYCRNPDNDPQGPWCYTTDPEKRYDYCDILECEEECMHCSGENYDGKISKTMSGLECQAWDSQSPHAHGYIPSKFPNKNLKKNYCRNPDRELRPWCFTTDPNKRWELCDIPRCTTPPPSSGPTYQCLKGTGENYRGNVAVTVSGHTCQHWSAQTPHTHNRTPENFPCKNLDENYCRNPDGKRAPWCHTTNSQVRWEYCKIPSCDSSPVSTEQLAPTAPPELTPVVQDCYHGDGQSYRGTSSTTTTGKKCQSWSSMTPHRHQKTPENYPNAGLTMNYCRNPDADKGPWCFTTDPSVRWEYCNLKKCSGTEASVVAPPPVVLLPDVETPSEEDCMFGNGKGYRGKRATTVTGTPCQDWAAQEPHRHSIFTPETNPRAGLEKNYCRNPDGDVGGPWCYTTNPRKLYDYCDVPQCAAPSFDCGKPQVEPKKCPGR
Plasminogen, sequence (P00747 581-810 limits assumed): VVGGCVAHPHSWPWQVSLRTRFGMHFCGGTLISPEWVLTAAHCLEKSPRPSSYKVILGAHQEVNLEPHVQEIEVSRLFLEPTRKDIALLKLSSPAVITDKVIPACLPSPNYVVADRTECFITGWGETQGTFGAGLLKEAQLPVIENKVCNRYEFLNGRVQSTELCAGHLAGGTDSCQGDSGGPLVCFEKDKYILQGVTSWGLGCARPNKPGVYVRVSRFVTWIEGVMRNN

Regarding `Cc1ccc(NC(=N)N)cc1`, the inhibition in assay [1] was below 30%; in assay [2] it was below 45%; in assay [6], below 10%. Besides, the Ki in assay [3] is 15.6 µM; at Serine protease 1 [4], 318 µM; on Serine protease 1 [5], 318 µM; in [7], 15.6 µM.

As to `NC(N)=Nc1cccc(Cl)c1`, the Ki is 61.7 µM in assay [3], 1100 µM on Serine protease 1 [4], 1100 µM at Serine protease 1 [5] and 61.8 µM in [7].

With `N=C(N)Nc1ccc(/C=C/C(=O)O)cc1`, the inhibition in [2] is below 45%. Moreover, the Ki in assay [3] is 1320 µM; at Serine protease 1 [4], 4920 µM; on Serine protease 1 [5], 4920 µM; in assay [7], 1330 µM.

With `N=C(N)Nc1ccccc1[N+](=O)[O-]`, the inhibition in [1] was below 30%; in [2], below 45%; in assay [6], below 10%.

Turning to `N=C(N)Nc1ccc([N+](=O)[O-])cc1`, the inhibition in [1] was below 30%; in assay [6], below 10%. In addition, the Ki was 20.6 µM in [3], 352 µM at Serine protease 1 [4], 352 µM on Serine protease 1 [5] and 20.6 µM in assay [7].

On to `Cc1ccccc1NC(=N)N`, for which the inhibition is below 30% in assay [1], below 45% in [2] and below 10% in assay [6]. In addition, the Ki is 259 µM in [3], 3550 µM on Serine protease 1 [4], 3550 µM on Serine protease 1 [5] and 259 µM in assay [7].

For the molecule `NC(N)=Nc1cccc(C(F)(F)F)c1`, the Ki is 419 µM in [3], 10700 µM on Serine protease 1 [4], 10700 µM on Serine protease 1 [5] and 419 µM in [7].

In the case of `COC(=O)c1ccc(NC(=N)N)cc1`, the inhibition was below 30% in assay [1], below 45% in assay [2] and below 10% in assay [6]. Besides, the Ki was 1450 µM in assay [3], 652 µM on Serine protease 1 [4], 652 µM at Serine protease 1 [5] and 1450 µM in [7].

`N=C(N)Nc1cccc(Cl)c1`: the inhibition was below 30% in [1], below 45% in [2] and below 10% in [6].

Turning to `COc1ccccc1NC(=N)N`, the inhibition is below 30% in assay [1], below 45% in assay [2] and below 10% in assay [6]. Further, the Ki in [3] was 136 µM; on Serine protease 1 [4], 881 µM; on Serine protease 1 [5], 881 µM; in assay [7], 136 µM.

On to `NC(N)=Nc1ccccc1[N+](=O)[O-]`, for which the Ki in assay [3] is 54.3 µM; at Serine protease 1 [4], 133 µM; at Serine protease 1 [5], 133 µM; in [7] it was 54.3 µM.

Regarding `CCc1ccc(NC(=N)N)cc1`, the values for the inhibition in assay [1], in [2] and in assay [6] were below 30%, below 45% and below 10%, respectively. Also, the Ki is 90.8 µM in assay [3], 5770 µM on Serine protease 1 [4], 5770 µM at Serine protease 1 [5] and 90.7 µM in assay [7].

For `N=C(N)Nc1cccc(C(F)(F)F)c1`, the inhibition in assay [1] is below 30%; in assay [2] it was below 45%; in [6], below 10%.

As to `N=C(N)Nc1ccc(Cl)cc1`, the inhibition was below 30% in assay [1], below 45% in [2] and below 10% in [6]. The Ki in assay [3] was 6.07 µM; at Serine protease 1 [4], 120 µM; at Serine protease 1 [5] it was 120 µM; in assay [7] it was 6.07 µM.

In the case of `N=C(N)Nc1ccc(Br)cc1`, the results for the inhibition in assay [1], in assay [2] and in assay [6] were below 30%, below 45% and below 10%, respectively. Moreover, the Ki was 30.7 µM in assay [3], 2780 µM at Serine protease 1 [4], 2780 µM at Serine protease 1 [5] and 30.7 µM in assay [7].

Take `N=C(N)Nc1ccc(C(F)(F)F)cc1`: the inhibition in assay [1] was below 30%; in assay [2], below 45%; in assay [6] it was below 10%. The Ki in [3] was 6.49 µM; at Serine protease 1 [4], 63.1 µM; at Serine protease 1 [5], 63.1 µM; in [7] it was 6.49 µM.

On to `N=C(N)Nc1ccccc1` [PHENYLGUANIDINE], for which the inhibition in [1] was below 30%; in assay [6] it was below 10%. Also, the Ki on Plasminogen is 2610 µM; in [8], 733 µM; in [3], 20.6 µM; at Serine protease 1 [4] it was 163 µM; at Serine protease 1 [5], 163 µM; in assay [7], 20.6 µM.

Regarding `COc1ccc(NC(=N)N)cc1`, the inhibition is below 30% in [1], below 45% in assay [2] and below 10% in assay [6]. Further, the Ki in assay [3] was 676 µM; at Serine protease 1 [4] it was 5890 µM; on Serine protease 1 [5] it was 5890 µM; in assay [7] it was 676 µM.

On to `N=C(N)Nc1ccccc1Cl`, for which the values for the inhibition in [1], in [2] and in assay [6] were below 30%, below 45% and below 10%, respectively.

As for `N=C(N)Nc1ccc(F)cc1`, the inhibition was below 30% in assay [1], below 45% in assay [2] and below 10% in assay [6]. Besides, the Ki in assay [3] was 72.4 µM; at Serine protease 1 [4], 808 µM; at Serine protease 1 [5], 807 µM; in [7], 72.4 µM.

As for `N=C(N)Nc1ccccc1N`, the inhibition in assay [1] was below 30%; in assay [2], below 45%; in assay [6], below 10%. Further, the Ki in assay [3] was 388 µM; on Serine protease 1 [4], 1180 µM; on Serine protease 1 [5], 1180 µM; in assay [7] it was 388 µM.

Turning to `NC(N)=Nc1ccccc1Cl`, the Ki in assay [3] is 103 µM; on Serine protease 1 [4] it was 898 µM; at Serine protease 1 [5], 897 µM; in assay [7], 103 µM.

Consider `N=C(N)Nc1ccc(C(=O)O)cc1` [4-GUANIDINO-BENZOIC ACID], for which the inhibition in [1] was below 30%; in assay [2], below 45%; in assay [6] it was below 10%. The Ki in assay [3] was 745 µM; on Serine protease 1 [4], 10000 µM; on Serine protease 1 [5], 10000 µM; in [7] it was 745 µM.
